A short description of assay [1]: Her2 expression decrease, cell viability multiplex – SKBR3 breast tumor cells, AlphaScreen, ATP viability, primary screen (AID 461;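 active = Her2 level under about 52% in both replicate screens, with viability over 70% of control, limit read from the data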;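 as to Her2 level: lower value means less Her2 protein in the cells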;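 as to viability: percent of carrier control wells set as 100% viability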). The conditions noted are these: SKBR3 Her2 protein level, 18-24 h, measured here: SKBR3 viability, ATP luminescence, at 10 µM. (In Alpha technology, singlet oxygen from a donor bead excites a nearby acceptor bead.)
Assay [2] deals with Receptor tyrosine-protein kinase erbB-2 (Homo sapiens) (UniProt P04626). Described as above. As to conditions: 18-24 h, at 10 µM, stronger effect = lower value.
Receptor tyrosine-protein kinase erbB-2 (Homo sapiens), sequence (P04626 whole entry, looked up): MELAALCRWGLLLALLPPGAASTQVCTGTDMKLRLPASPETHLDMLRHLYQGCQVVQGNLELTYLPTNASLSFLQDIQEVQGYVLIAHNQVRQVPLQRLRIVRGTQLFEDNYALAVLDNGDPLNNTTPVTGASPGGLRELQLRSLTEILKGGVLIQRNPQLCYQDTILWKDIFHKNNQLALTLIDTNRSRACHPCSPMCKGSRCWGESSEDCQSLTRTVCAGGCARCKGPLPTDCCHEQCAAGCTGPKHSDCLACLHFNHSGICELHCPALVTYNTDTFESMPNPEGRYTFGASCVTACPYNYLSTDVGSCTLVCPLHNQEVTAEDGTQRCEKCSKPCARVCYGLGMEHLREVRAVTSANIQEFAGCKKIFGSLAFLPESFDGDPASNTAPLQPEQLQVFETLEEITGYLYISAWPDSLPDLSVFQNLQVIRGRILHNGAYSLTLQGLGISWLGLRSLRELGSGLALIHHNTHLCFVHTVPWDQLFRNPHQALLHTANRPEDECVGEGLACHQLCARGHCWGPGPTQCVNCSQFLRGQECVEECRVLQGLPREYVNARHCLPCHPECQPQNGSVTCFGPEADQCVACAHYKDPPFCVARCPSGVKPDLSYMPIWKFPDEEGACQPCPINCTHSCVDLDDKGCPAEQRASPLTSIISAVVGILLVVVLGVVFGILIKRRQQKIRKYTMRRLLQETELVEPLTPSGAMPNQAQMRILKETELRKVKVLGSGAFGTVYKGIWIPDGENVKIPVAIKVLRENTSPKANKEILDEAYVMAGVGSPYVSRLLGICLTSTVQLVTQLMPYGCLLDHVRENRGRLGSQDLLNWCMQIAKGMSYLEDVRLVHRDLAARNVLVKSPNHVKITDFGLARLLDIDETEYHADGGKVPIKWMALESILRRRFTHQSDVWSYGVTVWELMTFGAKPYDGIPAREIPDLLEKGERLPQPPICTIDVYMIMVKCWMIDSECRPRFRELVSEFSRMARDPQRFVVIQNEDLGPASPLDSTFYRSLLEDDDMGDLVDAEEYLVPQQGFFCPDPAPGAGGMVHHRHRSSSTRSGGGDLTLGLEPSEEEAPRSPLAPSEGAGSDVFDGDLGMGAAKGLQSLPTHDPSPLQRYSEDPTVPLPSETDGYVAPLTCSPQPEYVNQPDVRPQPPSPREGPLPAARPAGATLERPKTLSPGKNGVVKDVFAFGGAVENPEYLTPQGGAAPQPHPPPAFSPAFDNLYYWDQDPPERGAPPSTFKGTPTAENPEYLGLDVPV
Assay [3] in a line: reduced viability of SK-BR-3 breast cancer cells – cell-based, 24 h, human, pilot screen (AID 572;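 active = viability at or below 10% of carrier control in both of two separate runs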;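 also: compound exposure lasted between 18 and 24 h rather than exactly 24 h; 100% = carrier-treated control wells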). The conditions noted are these: SK-BR-3 viability, CellTiter-Glo luminescence, at 10 µM, stronger effect = lower value. Background: In ATP-based viability assays light output follows the ATP content of the culture.
The nature of assay [4]: HUVEC growth inhibition – cell-based, human, primary screen (AID 575).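 Also: 100% = median of untreated cell wells with 0.1% DMSO on each plate.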 As to conditions: HUVEC proliferation, CellTiter-Glo luminescence, 72 h; at 10 µM; stronger effect = lower value. In outline:
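Assay system: primary human umbilical vein endothelial cells / Buffer or medium: endothelial basal medium with 2% FBS plus growth supplements / Compound dosing: one dose, 10 µM final, 0.1% DMSO / Timing: 72 h treatment at 37 °C / Signal: CTG luminescence / Benchmarks: 32 DMSO-only cell-control wells (high), 32 MePR drug-control wells (low) per plate / Plate: collagen-coated 384-well format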

Assay [5] can be described thus: H69AR cell proliferation blockers – human, duplicate replicates, primary screen (AID 580;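 active = viability at or under a set limit in both replicates, limit being median viability minus 3 SD, cut at about 48% in these data, passing the limit was not always enough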;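 also: 100% = mean luminescence of untreated wells and 0% = no signal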). As to conditions: H69AR lung tumor cells viability, ATP luminescence, 72 h; at 10 µM; stronger effect = lower value.
The nature of assay [6]: MRP1 drug-resistance reversers in H69AR cells – cell-based, doxorubicin co-treatment, pilot screen (AID 601;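 active = viability loss from added drug above about 55%, and viability with drug at most 40%, in both replicates, limit read from the data, passing the limit was not always enough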). The conditions noted are these: CellTiter-Glo, 72 h, at 10 µM; for differential viability (reversal): stronger effect = higher value.
Assay [7] can be described thus: yeast transport mutant growth inhibition pilot in 384-well plates, post-Golgi transport modulator project (AID 636; in the data active = inhibition above about 31%). The conditions noted are these: absorbance 615 nm, about 18 h, stronger effect = higher value.
Assay [8] is described as follows: growth suppression of yeast trafficking mutant, preliminary HTS, modulators of trafficking downstream of Golgi apparatus project, 1536-format plate, OD 615 nm (AID 637; in the data active = inhibition above about 30%). As to conditions: yeast transport mutant growth, absorbance 615 nm, 18 h; stronger effect = higher value.
The mark [9] stands for this setting: H69AR cells + 2 uM doxorubicin, measured here: viability with 2 uM doxorubicin, stronger effect = lower value.
Where [10] appears, read: H69AR cells, compound alone cytotoxicity.

The structures appear in SMILES notation. The source made the active and inactive calls.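 The calls were made as follows, unless noted: active = viability at or below 30% in both replicate assays; inconclusive = viability at or below 30% in just one of the two assays; inactive = the rest.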

We go through 15 compounds from PubChem BioAssay.

By viability is commonly meant a read-out of living cells in per cent, often relative to untreated cells. What is called inhibition is the change of the read-out against control, counted positive when it falls.

`COc1ccc(C(=O)Nc2ccc(C)cn2)c(OC)c1`: the viability in assay [1] was 73.5%; in assay [3], 73.5% (inactive); in assay [4], 102% (inactive); in assay [5], 85.4% (inactive); in assay [6] (setting [9]) it was 74.2%; in assay [6] (setting [10]), 85.4%. Further, in assay [2], the Her2 level was 77% (inactive). In assay [6] (H69AR cells + 2 uM doxorubicin), the differential viability (reversal) was 11.2% (inactive). Also, the values for the inhibition in assay [7] and in assay [8] were -4.19% (inactive) and 0.98% (inactive), respectively.

For `C=C(Cl)COC(=O)[C@H]1C2C=CC(C2)C1C(=O)O` (stereo not given in full), the viability in assay [1] is 99.5%; in assay [3] it was 99.5% (inactive); in assay [4], 106% (inactive); in assay [5], 101% (inactive); in assay [6] (setting [9]), 98%; in assay [6] (setting [10]), 101%. In addition, the Her2 level in assay [2] is 120% (inactive). Besides, the differential viability (reversal) in assay [6] (H69AR cells + 2 uM doxorubicin) is 3.48% (inactive). For the same compound, the inhibition in assay [7] was -2.8% (inactive); in assay [8] it was -6.67% (inactive).

In the case of `COc1ccc(Cc2noc(-c3ccc(C)cc3)n2)cc1`, the viability was 91% in assay [1]; 91% (inactive) in assay [3]; 90.1% (inactive) in assay [4]; 91.2% (inactive) in assay [5]; 76.3% in assay [6] (setting [9]); 91.2% in assay [6] (setting [10]). Besides, in assay [2], the Her2 level is 131% (inactive). The differential viability (reversal) in assay [6] (H69AR cells + 2 uM doxorubicin) is 14.9% (inactive). The inhibition was 4.87% (inactive) in assay [7] and 45.8% (active) in assay [8].

As to `COc1cc(NC(=O)C(C)Oc2ccccc2)c(C(=O)O)cc1OC` (stereo not given), the viability in assay [1] was 116%; in assay [3], 116% (inactive); in assay [4] it was 96.4% (inactive); in assay [5], 92.8% (inactive); in assay [6] (setting [9]), 81.1%; in assay [6] (setting [10]), 92.8%. Besides, the Her2 level in assay [2] was 90% (inactive). For the same compound, the differential viability (reversal) in assay [6] (H69AR cells + 2 uM doxorubicin) was 11.7% (inactive). Further, the inhibition in assay [7] is -7.07% (inactive); in assay [8] it was 2.13% (inactive).

Take `COCCNc1oc(-c2ccc(C)cc2)nc1C#N`: the viability in assay [1] was 102%; in assay [3] it was 102% (inactive); in assay [4], 113% (inactive); in assay [5] it was 85.9% (inactive); in assay [6] (setting [9]), 77.5%; in assay [6] (setting [10]) it was 85.9%. Further, the Her2 level in assay [2] is 81% (inactive). The differential viability (reversal) in assay [6] (H69AR cells + 2 uM doxorubicin) was 8.44% (inactive). Further, the figures for the inhibition in assay [7] and in assay [8] were -4.46% (inactive) and 3.33% (inactive), respectively.

With `CCOC(=O)N1CCC2(O)CCCCC2C1c1ccc(F)cc1` (stereo not given), the viability was 102% in assay [1]; 102% (inactive) in assay [3]; 91.3% (inactive) in assay [4]; 96.8% (inactive) in assay [5]; 88.5% in assay [6] (setting [9]); 96.8% in assay [6] (setting [10]). In assay [2], the Her2 level was 125% (inactive). Also, the differential viability (reversal) in assay [6] (H69AR cells + 2 uM doxorubicin) was 8.28% (inactive). Further, the inhibition was -3.33% (inactive) in assay [7] and 30.8% (active) in assay [8].

As for `COc1cc(SC)ccc1C(=O)Nc1ccon1`, the viability was 98.5% in assay [1]; 98.5% (inactive) in assay [3]; 93% (inactive) in assay [4]; 101% (inactive) in assay [5]; 94.5% in assay [6] (setting [9]); 101% in assay [6] (setting [10]). The Her2 level in assay [2] is 104% (inactive). For the same compound, in assay [6] (H69AR cells + 2 uM doxorubicin), the differential viability (reversal) is 6.34% (inactive). Also, the values for the inhibition in assay [7] and in assay [8] were 0.27% (inactive) and 18.6% (inactive), respectively.

`CCC1(c2ccc(F)cc2)NC(=O)N(CC(=O)c2ccc[nH]2)C1=O` (stereo not given): the viability in assay [1] is 110%; in assay [3], 110% (inactive); in assay [4] it was 99.3% (inactive); in assay [5] it was 96.6% (inactive); in assay [6] (setting [9]), 86.9%; in assay [6] (setting [10]), 96.6%. Moreover, the Her2 level in assay [2] is 117% (inactive). For the same compound, in assay [6] (H69AR cells + 2 uM doxorubicin), the differential viability (reversal) was 9.76% (inactive). Besides, the inhibition in assay [7] was -2.08% (inactive); in assay [8], -4.83% (inactive).

`CCCS(=O)(=O)N1CCN(C(=O)c2cccs2)CC1`: the viability in assay [1] is 99.5%; in assay [3], 99.5% (inactive); in assay [4], 110% (inactive); in assay [5], 99.9% (inactive); in assay [6] (setting [9]), 101%; in assay [6] (setting [10]), 99.9%. Also, the Her2 level in assay [2] is 99.5% (inactive). Moreover, the differential viability (reversal) in assay [6] (H69AR cells + 2 uM doxorubicin) was -0.9% (inactive). Also, the inhibition was -1.07% (inactive) in assay [7] and 2.95% (inactive) in assay [8].

For the compound `O=C(Nc1cccc(C(F)(F)F)c1)c1ccco1`, the viability in assay [1] was 129%; in assay [3], 129% (inactive); in assay [4], 95.9% (inactive); in assay [5] it was 103% (inactive); in assay [6] (setting [9]), 84%; in assay [6] (setting [10]), 103%. For the same compound, the Her2 level in assay [2] was 79.5% (inactive). Moreover, the differential viability (reversal) in assay [6] (H69AR cells + 2 uM doxorubicin) was 19.4% (inactive). The inhibition in assay [7] is -5.33% (inactive); in assay [8] it was 8.52% (inactive).

With `COC(=O)Nc1ccc(S(=O)(=O)N2CCN(c3ccc(F)cc3)CC2)cc1`, the viability in assay [1] is 96.5%; in assay [3] it was 96.5% (inactive); in assay [4], 86.9% (inactive); in assay [5], 97.1% (inactive); in assay [6] (setting [9]) it was 94%; in assay [6] (setting [10]) it was 97.1%. Moreover, the Her2 level in assay [2] is 106% (inactive). Also, in assay [6] (H69AR cells + 2 uM doxorubicin), the differential viability (reversal) was 3.18% (inactive). In addition, the inhibition was -4.61% (inactive) in assay [7] and 9.84% (inactive) in assay [8].

Take `COc1cc(C(c2sc3nc(C)nn3c2O)N2CC(C)CC(C)C2)cc(OC)c1OC` (stereo not given): the viability in assay [1] is 78%; in assay [3] it was 78% (inactive); in assay [4], 98.8% (inactive); in assay [5], 103% (inactive); in assay [6] (setting [9]), 103%; in assay [6] (setting [10]) it was 103%. In addition, in assay [2], the Her2 level is 98.5% (inactive). Also, in assay [6] (H69AR cells + 2 uM doxorubicin), the differential viability (reversal) was 0.2% (inactive). Also, the inhibition in assay [7] is 0.9% (inactive); in assay [8], 0.17% (inactive).

Consider `COc1ccc(S(=O)(=O)N2CCOCC2)cc1C(=O)Nc1cc(C)on1`, for which the viability is 102% in assay [1]; 102% (inactive) in assay [3]; 102% (inactive) in assay [4]; 93.9% (inactive) in assay [5]; 85.8% in assay [6] (setting [9]); 93.9% in assay [6] (setting [10]). The Her2 level in assay [2] was 124% (inactive). In assay [6] (H69AR cells + 2 uM doxorubicin), the differential viability (reversal) was 8.07% (inactive). In addition, the inhibition is -3.42% (inactive) in assay [7] and -9.83% (inactive) in assay [8].

On to `O=C(Nc1ccc(N2C(=O)C3C4C=CC(C4)C3C2=O)cc1)Nc1cccnc1` (stereo not given), for which the viability in assay [1] is 108%; in assay [3] it was 108% (inactive); in assay [4] it was 75.3% (inactive); in assay [5] it was 86% (inactive); in assay [6] (setting [9]), 86.1%; in assay [6] (setting [10]) it was 86%. Further, in assay [2], the Her2 level was 83% (inactive). The differential viability (reversal) in assay [6] (H69AR cells + 2 uM doxorubicin) was -0.065% (inactive). Moreover, the inhibition was -3.29% (inactive) in assay [7] and -1.33% (inactive) in assay [8].

`CCOC(=O)c1ccc(NC(=O)CCc2c(C)nc3ncnn3c2C)cc1`: the viability in assay [1] is 88%; in assay [3], 88% (inactive); in assay [4], 107% (inactive); in assay [5], 92.7% (inactive); in assay [6] (setting [9]), 102%; in assay [6] (setting [10]), 92.7%. Besides, the Her2 level in assay [2] is 95.5% (inactive). For the same compound, the differential viability (reversal) in assay [6] (H69AR cells + 2 uM doxorubicin) is -9.71% (inactive). Also, the figures for the inhibition in assay [7] and in assay [8] were 1.37% (inactive) and -5.56% (inactive), respectively.
